The record followed here is ChEMBL document CHEMBL4616671, “Identification of N-Phenyl-7H-pyrrolo[2,3-d]pyrimidin-4-amine Derivatives as Novel, Potent, and Selective NF-κB Inducing Kinase (NIK) Inhibitors for the Treatment of Psoriasis” (J Med Chem, 2020).

Active and inactive are the calls of the source. The calls are words filed in the database; no cut-off is given here.

Data set [1] can be described thus: Intrinsic hepatic clearance in monkey. The following applies: rhesus monkey, in vivo. Type of data set: ADME, Macaca mulatta. The gist of the method: (§1)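 Scaled from microsomal intrinsic clearance: CLint,in vitro × microsomal protein per g liver × liver weight per kg body weight.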
Data set [2] can be described thus: Elimination half life in human liver microsomes incubated for 10 mins followed by potassium phosphate buffer addition and measured after 5 to 60 mins by LC-MS/MS analysis. As to conditions: read-out: beta t1/2. Type of data set: ADME, Microsome. The method, boiled down: (§2)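 Rat, dog, monkey or human liver microsomes pre-incubated with compound at 37 °C for 10 min; reaction started after pre-warming and stopped at 5, 15, 30, 60 min with chilled quench containing tolbutamide and labetalol. No-cofactor control in 100 mM potassium phosphate for 60 min. LC-MS/MS analysis; first-order fit: k = −slope, T1/2 = 0.693/k, CLint = k/microsomal protein concentration.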

Data set [3] addresses Mitogen-activated protein kinase kinase kinase 14 (Mus musculus) (UniProt Q9WUL6). Put plainly: In vivo inhibition of NIK in C57 mouse model of IMQ-induced psoriasis assessed as reduction in NF-kappaB signalling in back skin by measuring decrease in mRNA IL-10 level at 60 to 120 mg/kg, po administered starting from day 3 post IMQ-challenge and measured 2 days post-last dose of IMQ by qPCR analysis. Type of data set: functional, organism-based. The method, boiled down:
(§3)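 IMQ psoriasis model: 5% imiquimod cream applied to C57 mouse back skin once daily for seven days; oral dosing 60 or 120 mg/kg once daily from day 3, n = 6 per group. Back-skin mRNA measured by qPCR.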
Background: Quantitative PCR measures a nucleic acid by following its amplification.

Data set [4] is filed under the species Homo sapiens. Put plainly: Selectivity ratio of IC50 for human ACK1 to IC50 for human NIK.
Data set [5] in a line: Intrinsic clearance in dog liver microsomes assessed as per mg of protein incubated for 10 mins followed by potassium phosphate buffer addition and measured after 5 to 60 mins by LC-MS/MS analysis. Type of data set: ADME, Canis lupus familiaris, Microsome. The following applies: read-out: CLH. The method, boiled down: as §2
For data set [6], the target named is Leucine-rich repeat serine/threonine-protein kinase 2 (Homo sapiens, UniProt Q5S007). Put plainly: Inhibition of human LRRK2 using [RLGRDKYKTLRQIRQ] as substrate in presence of [gamma33P]ATP by hotspot assay.
Data set [7] is described as follows: Intrinsic hepatic clearance in human. Type of data set: ADME. The gist of the method: as §1
The target of data set [8] is T1, Tyrosine-protein kinase JAK3 (Homo sapiens, UniProt P52333).
T1 sequence (P52333 whole entry): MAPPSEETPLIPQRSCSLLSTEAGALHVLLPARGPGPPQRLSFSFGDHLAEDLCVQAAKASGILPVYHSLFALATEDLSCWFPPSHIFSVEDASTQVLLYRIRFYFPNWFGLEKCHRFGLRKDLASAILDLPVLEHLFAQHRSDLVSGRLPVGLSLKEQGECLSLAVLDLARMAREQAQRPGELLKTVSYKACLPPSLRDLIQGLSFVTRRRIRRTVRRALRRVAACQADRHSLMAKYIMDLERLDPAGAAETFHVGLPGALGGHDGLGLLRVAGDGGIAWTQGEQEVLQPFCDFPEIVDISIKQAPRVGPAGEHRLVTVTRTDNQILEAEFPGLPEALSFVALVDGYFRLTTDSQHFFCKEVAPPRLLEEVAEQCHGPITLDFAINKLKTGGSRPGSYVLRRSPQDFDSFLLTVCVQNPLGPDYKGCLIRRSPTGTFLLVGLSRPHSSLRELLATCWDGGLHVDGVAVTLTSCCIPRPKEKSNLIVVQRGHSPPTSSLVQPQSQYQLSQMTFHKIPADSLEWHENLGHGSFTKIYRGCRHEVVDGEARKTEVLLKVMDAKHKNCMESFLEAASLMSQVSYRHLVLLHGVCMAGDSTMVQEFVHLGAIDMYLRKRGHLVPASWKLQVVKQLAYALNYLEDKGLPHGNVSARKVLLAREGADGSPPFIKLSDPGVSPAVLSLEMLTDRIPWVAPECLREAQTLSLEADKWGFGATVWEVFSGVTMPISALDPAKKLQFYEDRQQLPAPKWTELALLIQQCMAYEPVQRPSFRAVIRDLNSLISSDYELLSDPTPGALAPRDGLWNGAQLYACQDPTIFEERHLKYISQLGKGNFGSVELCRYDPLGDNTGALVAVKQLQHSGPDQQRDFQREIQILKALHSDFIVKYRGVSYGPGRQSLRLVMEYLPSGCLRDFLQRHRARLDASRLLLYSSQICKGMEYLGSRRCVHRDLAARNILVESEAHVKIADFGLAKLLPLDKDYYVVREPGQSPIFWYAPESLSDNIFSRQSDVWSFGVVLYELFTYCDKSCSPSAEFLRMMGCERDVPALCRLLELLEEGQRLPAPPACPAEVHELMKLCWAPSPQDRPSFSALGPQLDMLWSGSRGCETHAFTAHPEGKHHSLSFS
Description: Inhibition of human JAK3 using [GGEEEEYFELVKKKK] as substrate in presence of [gamma33P]ATP by hotspot assay.

The target of data set [9] is Mitogen-activated protein kinase kinase kinase 14 (Mus musculus) (UniProt Q9WUL6). Description: In vivo inhibition of NIK in C57 mouse model of IMQ-induced psoriasis assessed as reduction in NF-kappaB signalling in back skin by measuring decrease in mRNA IL-6 level at 60 to 120 mg/kg, po administered starting from day 3 post IMQ-challenge and measured 2 days post-last dose of IMQ by qPCR analysis. Type of data set: functional, organism-based. The gist of the method:
as §3

Data set [10] has as its target Aurora kinase B (Homo sapiens, UniProt Q96GD4). Description: Inhibition of human Aurora B using [H-LRRASLG] as substrate in presence of [gamma33P]ATP by hotspot assay.
Data set [11] is described as follows: AUC (0 to infinity) in Sprague-Dawley rat at 1 mg/kg, iv administered as single bolus dose by LC-MS/MS analysis. Type of data set: ADME, organism-based. Set-up: dose 1 mg/kg, time infinity, route intravenous. As to conditions: in vivo. The method, boiled down: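 Single IV bolus in SD rats, 3 per group, in DMSO:PEG200:saline 20:20:60 (v/v/v), 0.2 mg/mL. Plasma protein-precipitated with ACN containing internal standards, then quantified by LC-MS/MS. AUC0-∞ from concentration-time profiles by linear trapezoidal rule, noncompartmental analysis. Mean ± SD of three rats.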

Data set [12] has as its target Mitogen-activated protein kinase kinase kinase 14 (Mus musculus) (UniProt Q9WUL6). Put plainly: In vivo inhibition of NIK in C57 mouse model of IMQ-induced psoriasis assessed as reduction in NF-kappaB signalling in back skin by measuring decrease in TNF-alpha mRNA level at 60 to 120 mg/kg, po administered starting from day 3 post IMQ-challenge and measured 2 days post-last dose of IMQ by qPCR analysis. Type of data set: functional, organism-based. The method, boiled down:
as §3

A short description of data set [13]: Intrinsic clearance in human liver microsomes assessed per mg of protein incubated for 10 mins followed by potassium phosphate buffer addition and measured after 5 to 60 mins by LC-MS/MS analysis. Type of data set: ADME, Microsome. The following applies: read-out: CLH. The method, boiled down:
as §2
On the technique in general: Liver microsomes are vesicles of endoplasmic reticulum, rich in cytochrome P450 enzymes.

In data set [14] the test system is Mus musculus. Put plainly: Suppression of IMQ-induced psoriasis in C57 mouse assessed as reduction in macrophage infiltration in back skin tissue at 60 to 120 mg/kg, ig administered starting from day 3 post IMQ-challenge and measured 2 days post-last dose of IMQ by F4/80 immunofluorescence staining based assay. Type of data set: functional, organism-based. The method, boiled down: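 IMQ-induced C57 mice (5% cream 7 days; 60 or 120 mg/kg i.g. daily from day 3). Frozen back-skin sections, 6 µm, stained with F4/80 antibody, DAPI counterstain, and imaged by confocal microscopy. Significance by two-tailed t-test.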

Mitogen-activated protein kinase kinase kinase 14 (Mus musculus), sequence (Q9WUL6 whole entry): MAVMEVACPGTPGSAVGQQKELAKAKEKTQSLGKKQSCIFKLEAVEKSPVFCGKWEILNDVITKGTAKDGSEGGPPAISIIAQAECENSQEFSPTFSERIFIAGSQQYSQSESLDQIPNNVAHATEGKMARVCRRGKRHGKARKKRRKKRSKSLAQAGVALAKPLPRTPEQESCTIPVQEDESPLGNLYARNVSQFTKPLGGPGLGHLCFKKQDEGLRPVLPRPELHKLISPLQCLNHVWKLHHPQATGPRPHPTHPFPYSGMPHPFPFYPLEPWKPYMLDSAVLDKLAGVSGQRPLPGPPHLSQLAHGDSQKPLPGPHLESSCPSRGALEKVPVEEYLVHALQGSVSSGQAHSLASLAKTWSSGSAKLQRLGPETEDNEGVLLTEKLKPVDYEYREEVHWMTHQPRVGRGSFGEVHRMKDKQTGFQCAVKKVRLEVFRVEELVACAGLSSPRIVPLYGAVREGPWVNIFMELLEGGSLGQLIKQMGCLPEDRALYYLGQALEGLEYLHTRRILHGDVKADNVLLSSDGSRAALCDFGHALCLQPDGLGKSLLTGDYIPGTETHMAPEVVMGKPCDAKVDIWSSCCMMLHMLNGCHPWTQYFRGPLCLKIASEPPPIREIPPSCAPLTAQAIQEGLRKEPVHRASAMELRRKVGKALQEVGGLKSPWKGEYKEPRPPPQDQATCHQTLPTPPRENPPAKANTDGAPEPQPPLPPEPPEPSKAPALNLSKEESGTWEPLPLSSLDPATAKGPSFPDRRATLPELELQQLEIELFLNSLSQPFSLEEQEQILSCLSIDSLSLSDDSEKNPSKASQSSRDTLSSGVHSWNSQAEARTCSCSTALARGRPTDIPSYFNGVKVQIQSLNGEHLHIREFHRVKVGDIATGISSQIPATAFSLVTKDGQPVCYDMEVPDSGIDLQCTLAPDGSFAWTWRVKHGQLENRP
Leucine-rich repeat serine/threonine-protein kinase 2, sequence (Q5S007 whole entry): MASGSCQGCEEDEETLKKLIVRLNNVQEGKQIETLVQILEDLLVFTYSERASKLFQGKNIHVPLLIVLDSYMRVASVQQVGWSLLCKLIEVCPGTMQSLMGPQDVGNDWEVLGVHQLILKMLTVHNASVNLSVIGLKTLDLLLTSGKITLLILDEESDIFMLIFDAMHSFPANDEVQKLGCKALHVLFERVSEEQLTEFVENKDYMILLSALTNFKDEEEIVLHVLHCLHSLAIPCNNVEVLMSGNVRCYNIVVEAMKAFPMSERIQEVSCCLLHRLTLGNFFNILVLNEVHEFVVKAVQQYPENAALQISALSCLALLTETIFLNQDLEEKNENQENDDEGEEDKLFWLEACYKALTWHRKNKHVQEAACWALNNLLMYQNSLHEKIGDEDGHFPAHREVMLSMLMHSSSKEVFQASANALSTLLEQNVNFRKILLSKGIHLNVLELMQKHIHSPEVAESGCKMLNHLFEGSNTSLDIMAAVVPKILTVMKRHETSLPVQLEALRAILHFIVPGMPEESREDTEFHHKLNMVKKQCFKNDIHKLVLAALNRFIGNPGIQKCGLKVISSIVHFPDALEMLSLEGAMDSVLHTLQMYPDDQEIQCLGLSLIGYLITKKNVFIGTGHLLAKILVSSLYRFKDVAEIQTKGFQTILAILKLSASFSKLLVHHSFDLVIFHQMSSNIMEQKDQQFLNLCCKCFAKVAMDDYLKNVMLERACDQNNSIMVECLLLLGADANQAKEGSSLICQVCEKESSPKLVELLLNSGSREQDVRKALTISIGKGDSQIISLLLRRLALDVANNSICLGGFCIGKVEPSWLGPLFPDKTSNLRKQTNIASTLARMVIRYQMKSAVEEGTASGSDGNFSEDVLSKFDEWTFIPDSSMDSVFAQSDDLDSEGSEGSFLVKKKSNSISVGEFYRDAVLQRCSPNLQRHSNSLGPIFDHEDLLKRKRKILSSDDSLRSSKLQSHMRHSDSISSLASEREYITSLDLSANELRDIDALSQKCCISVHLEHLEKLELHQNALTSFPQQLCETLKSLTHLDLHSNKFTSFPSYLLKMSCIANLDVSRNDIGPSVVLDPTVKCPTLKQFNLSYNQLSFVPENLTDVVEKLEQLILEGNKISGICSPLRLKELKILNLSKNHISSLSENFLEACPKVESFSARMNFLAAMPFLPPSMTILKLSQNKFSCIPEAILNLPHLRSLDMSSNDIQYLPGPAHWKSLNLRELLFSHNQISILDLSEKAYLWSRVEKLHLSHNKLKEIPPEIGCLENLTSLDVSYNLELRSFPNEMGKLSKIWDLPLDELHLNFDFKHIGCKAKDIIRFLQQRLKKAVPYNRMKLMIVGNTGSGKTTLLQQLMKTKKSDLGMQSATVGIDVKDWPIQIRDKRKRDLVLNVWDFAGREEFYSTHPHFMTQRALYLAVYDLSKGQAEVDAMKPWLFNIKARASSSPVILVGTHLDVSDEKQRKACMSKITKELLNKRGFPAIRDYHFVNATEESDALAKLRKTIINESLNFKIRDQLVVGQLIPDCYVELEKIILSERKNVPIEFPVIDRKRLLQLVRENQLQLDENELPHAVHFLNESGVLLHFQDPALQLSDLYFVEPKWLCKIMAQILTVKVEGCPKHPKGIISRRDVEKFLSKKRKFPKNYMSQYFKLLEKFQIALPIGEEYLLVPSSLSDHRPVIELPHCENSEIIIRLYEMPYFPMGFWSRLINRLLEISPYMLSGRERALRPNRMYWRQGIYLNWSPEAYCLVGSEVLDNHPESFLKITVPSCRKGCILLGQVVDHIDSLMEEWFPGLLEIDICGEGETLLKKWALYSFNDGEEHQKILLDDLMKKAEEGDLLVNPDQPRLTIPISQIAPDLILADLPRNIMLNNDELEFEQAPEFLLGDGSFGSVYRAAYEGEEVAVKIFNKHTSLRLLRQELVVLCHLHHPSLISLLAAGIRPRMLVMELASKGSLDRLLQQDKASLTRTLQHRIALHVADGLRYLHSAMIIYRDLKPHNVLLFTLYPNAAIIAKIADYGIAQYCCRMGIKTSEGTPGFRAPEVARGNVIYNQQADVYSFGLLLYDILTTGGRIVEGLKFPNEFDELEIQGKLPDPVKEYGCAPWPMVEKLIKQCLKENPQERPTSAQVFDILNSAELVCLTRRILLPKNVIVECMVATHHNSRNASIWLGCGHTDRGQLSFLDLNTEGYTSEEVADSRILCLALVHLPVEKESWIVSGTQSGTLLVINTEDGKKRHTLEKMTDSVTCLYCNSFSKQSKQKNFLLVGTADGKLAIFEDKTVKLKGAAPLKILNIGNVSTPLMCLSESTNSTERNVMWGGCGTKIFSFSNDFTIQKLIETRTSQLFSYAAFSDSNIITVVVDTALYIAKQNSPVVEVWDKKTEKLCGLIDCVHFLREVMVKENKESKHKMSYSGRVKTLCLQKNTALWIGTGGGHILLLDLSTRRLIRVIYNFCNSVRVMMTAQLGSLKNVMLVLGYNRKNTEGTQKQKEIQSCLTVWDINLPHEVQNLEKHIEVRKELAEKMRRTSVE
Aurora kinase B, sequence (Q96GD4 whole entry): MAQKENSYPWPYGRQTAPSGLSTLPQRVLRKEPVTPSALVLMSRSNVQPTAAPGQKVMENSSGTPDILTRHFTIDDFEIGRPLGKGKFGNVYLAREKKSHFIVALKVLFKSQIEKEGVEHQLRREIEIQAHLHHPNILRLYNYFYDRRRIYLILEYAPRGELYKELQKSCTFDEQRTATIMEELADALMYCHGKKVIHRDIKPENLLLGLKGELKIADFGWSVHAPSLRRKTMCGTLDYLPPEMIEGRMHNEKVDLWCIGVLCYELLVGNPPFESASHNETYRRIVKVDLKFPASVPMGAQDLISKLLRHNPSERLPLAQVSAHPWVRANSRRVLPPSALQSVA

In the case of `CC(O)(C#Cc1ccc(N2CCOCC2)c(Nc2ncnc3[nH]ccc23)c1)c1nccs1` (racemic), the CLH in [1] is 111 mL/min/kg; in data set [7], 30.6 mL/min/kg. Moreover, the half-life in data set [2] is 42.9 min. Further, the inhibition entry in data set [3], in [9], in data set [12] and in data set [14] was “Active” in each case. Further, the Ratio IC50 in data set [4] was 4 to 20. Moreover, the microsomal CLint was 43.3 µL/min/mg in data set [5] and 32.4 µL/min/mg in data set [13]. The concentration for half-maximal inhibition (IC50) was 94.6 nM in data set [6], 892 nM in [8] and 43.2 nM in [10]. In data set [11], this compound displayed a total exposure AUC(0-inf) of 419 ng·h/mL.

Broadly, the IC50 is the point on the concentration scale where inhibition reaches its midpoint. Broadly, the AUC(0-inf) is total exposure, with the tail of the curve extrapolated.
